Results: PubChem BioAssay AID602155 (Broad Institute, 2011)
Active and inactive are the calls of the source.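 How the source made its calls: active means radiolabeled lipid uptake into receptor liposomes lowered versus untreated receptor liposomes, like the reference inhibitor; inactive means the rest.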

Molecular target: Scavenger receptor class B member 1 (Mus musculus) (UniProt Q61009)
Test: inhibitors of purified SR-BI lipid uptake, orthogonal assay for SR-BI HDL uptake inhibitor project, biochemical, reconstituted liposomes, [3H]CE-HDL, scintillation, dry powder (AID 602155)
Settings: SR-BI proteoliposomes, [3H]CE-HDL selective uptake, at 1 µM, active compounds read low
In short: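 Material: murine SR-BI proteoliposomes; reagent: [3H]CE-labeled HDL; timing: 60 min compound pre-incubation, then 4 h HDL uptake at 37 °C; read-out: selective [3H]CE uptake into liposomes as percent of control; control set: compound-free SR-BI liposomes in 0.5% DMSO (high), receptor-free liposomes (low)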

Sequence of Scavenger receptor class B member 1 (Mus musculus) (Q61009 whole entry, looked up): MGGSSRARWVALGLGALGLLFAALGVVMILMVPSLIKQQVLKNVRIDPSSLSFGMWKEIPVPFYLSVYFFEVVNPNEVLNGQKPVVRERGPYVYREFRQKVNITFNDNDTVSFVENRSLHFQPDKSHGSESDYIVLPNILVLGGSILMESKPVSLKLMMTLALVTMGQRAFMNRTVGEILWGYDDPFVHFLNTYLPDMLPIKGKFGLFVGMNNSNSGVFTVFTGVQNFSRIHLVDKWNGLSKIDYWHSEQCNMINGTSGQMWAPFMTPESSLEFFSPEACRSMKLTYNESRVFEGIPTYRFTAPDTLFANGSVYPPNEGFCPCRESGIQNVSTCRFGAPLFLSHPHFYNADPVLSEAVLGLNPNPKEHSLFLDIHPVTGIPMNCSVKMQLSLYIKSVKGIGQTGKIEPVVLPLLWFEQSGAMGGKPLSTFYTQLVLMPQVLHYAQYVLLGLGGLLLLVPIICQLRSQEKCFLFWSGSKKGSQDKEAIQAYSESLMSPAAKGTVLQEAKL

| SMILES | lipid uptake |
| --- | --- |
| O=C(Nc1ccccc1)c1ccccc1NS(=O)(=O)c1ccc(Cl)cc1 | 128% (inactive) |
| CCC(=O)N1CCc2cc(-c3csc(NC(=O)c4ccco4)n3)ccc21 | 63.1% |
| CCOC(=O)N1CCC(NC(=O)c2ccc3c(c2)N(Cc2ccc(F)cc2)CCS3)CC1 | 52.9% |
| COc1ccc(-c2nnn(CC(=O)N(C3CCCCC3)C(C)C(=O)NC3CCCC3)n2)cc1OC (centres undefined) | 46.9% |
